How the values were obtained:
Type in all cases: functional
A549 = test: Growth inhibition of human A549 cells after 48 hrs by sulforhodamine B assay; details: A549, 48 h
Procedure, shortened: (§1)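 NCI 60-cell-line panel. Cells are grown in RPMI1640 with 5% fetal calf serum and 2 mM L-glutamine, seeded at a density set by growth characteristics, and preincubated 24 h. Compound is tested at a minimum of five concentrations at 10-fold dilution, with 48 h continuous exposure. Viability is read by sulforhodamine B protein assay. GI50, TGI and LC50 come from dose-response curves.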

EKVX = test: Growth inhibition of human EKVX cells after 48 hrs by sulforhodamine B assay; procedure, shortened: as §1
HOP-92 = test: Growth inhibition of human HOP92 cells after 48 hrs by sulforhodamine B assay; details: HOP-92, 48 h; procedure, shortened: as §1
NCI-H226 = test: Growth inhibition of human NCI-H226 cells after 48 hrs by sulforhodamine B assay; details: NCI-H226, 48 h; procedure, shortened: as §1
NCI-H322M = test: Growth inhibition of human NCI-H322M cells after 48 hrs by sulforhodamine B assay; procedure, shortened: as §1
HCT-116 = test: Growth inhibition of human HCT116 cells after 48 hrs by sulforhodamine B assay; details: HCT-116, 48 h; procedure, shortened: as §1
KM12 = test: Growth inhibition of human KM12 cells after 48 hrs by sulforhodamine B assay; details: KM12, 48 h; procedure, shortened: as §1
SF-268 [1] = test: Growth inhibition of human SF268 cells after 48 hrs by sulforhodamine B assay; details: SF-268, 48 h; for CC50: read-out: LC50 (the source's name); procedure, shortened: as §1
SNB-19 = test: Growth inhibition of human SNB19 cells after 48 hrs by sulforhodamine B assay; details: SNB-19, 48 h
Procedure, shortened: (§2)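 NCI 60-cell-line panel (nine cancer types), with cells grown in RPMI1640 plus 5% fetal calf serum and 2 mM L-glutamine. Cells are seeded at a density that depends on the line and preincubated 24 h. Compounds are then applied at a minimum of five 10-fold dilutions over a 5-log range with 48 h continuous exposure. Viability is read by SRB protein assay, and GI50 is derived from dose-response curves in units of 10^-5 M.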

U-251 = test: Growth inhibition of human U251 cells after 48 hrs by sulforhodamine B assay; details: U-251, 48 h; procedure, shortened: as §2
LOX IMVI = test: Growth inhibition of human LOXIMVI cells after 48 hrs by sulforhodamine B assay; procedure, shortened: as §1
SK-MEL-2 = test: Growth inhibition of human SK-MEL-2 cells after 48 hrs by sulforhodamine B assay; details: SK-MEL-2, 48 h; procedure, shortened: as §1
SK-MEL-28 = test: Growth inhibition of human SK-MEL-28 cells after 48 hrs by sulforhodamine B assay; details: SK-MEL-28, 48 h; procedure, shortened: as §1
SK-MEL-5 = test: Growth inhibition of human SK-MEL-5 cells after 48 hrs by sulforhodamine B assay; details: SK-MEL-5, 48 h; for CC50: read-out: LC50 (the source's name); procedure, shortened: as §1
UACC-62 = test: Growth inhibition of human UACC62 cells after 48 hrs by sulforhodamine B assay; details: UACC-62, 48 h; for CC50: read-out: LC50 (the source's name); procedure, shortened: as §2
IGROV-1 = test: Growth inhibition of human IGROV1 cells after 48 hrs by sulforhodamine B assay; details: IGROV-1, 48 h; procedure, shortened: as §1
OVCAR-4 = test: Growth inhibition of human OVCAR4 cells after 48 hrs by sulforhodamine B assay; details: OVCAR-4, 48 h; procedure, shortened: as §1
SK-OV-3 = test: Growth inhibition of human SKOV3 cells after 48 hrs by sulforhodamine B assay; details: SK-OV-3, 48 h; procedure, shortened: as §1
786-0 = test: Growth inhibition of human 786-0 cells after 48 hrs by sulforhodamine B assay; details: 786-0, 48 h; for CC50: read-out: LC50 (the source's name); procedure, shortened: as §1
ACHN = test: Growth inhibition of human ACHN cells after 48 hrs by sulforhodamine B assay; details: for CC50: read-out: LC50 (the source's name); procedure, shortened: as §1
CAKI-1 = test: Growth inhibition of human Caki1 cells after 48 hrs by sulforhodamine B assay; details: CAKI-1, 48 h; procedure, shortened: as §1
RXF 393 = test: Growth inhibition of human RXF393 cells after 48 hrs by sulforhodamine B assay; details: RXF 393, 48 h; for CC50: read-out: LC50 (the source's name); procedure, shortened: as §1
SN12C = test: Growth inhibition of human SN12C cells after 48 hrs by sulforhodamine B assay; procedure, shortened: as §1
NCI-H460 = test: Antiproliferative activity against human NCI-H460 cells assessed as cell growth at 100 uM after 48 hrs by alamar blue assay; details: NCI-H460, 48 h, read-out: Activity
Procedure, shortened: (§3)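 NCI three-cell-line primary screen. Cells are seeded and preincubated in microtiter plates. Compound is added at a single 10^-4 M concentration and cultures are incubated 48 h. The end-point is read with alamar blue. Results are given as percent growth relative to untreated control cells.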

SF-268 [2] = test: Antiproliferative activity against human SF268 cells assessed as cell growth at 100 uM after 48 hrs by alamar blue assay; details: SF-268, 48 h, read-out: Activity; procedure, shortened: as §3
UO-31 = test: Growth inhibition of human UO31 cells after 48 hrs by sulforhodamine B assay; details: UO-31, 48 h; procedure, shortened: as §2
PC-3 = test: Growth inhibition of human PC3 cells after 48 hrs by sulforhodamine B assay; details: PC-3, 48 h; procedure, shortened: as §1
DU-145 = test: Growth inhibition of human DU145 cells after 48 hrs by sulforhodamine B assay; details: DU-145, 48 h; procedure, shortened: as §1
MDA-MB-231 = test: Growth inhibition of human MDA-MB-231 cells after 48 hrs by sulforhodamine B assay; details: MDA-MB-231, 48 h; procedure, shortened: as §1
MDA-MB-435 = test: Growth inhibition of human MDA-MB-435 cells after 48 hrs by sulforhodamine B assay; details: MDA-MB-435, 48 h; procedure, shortened: as §1

COc1ccc(/C=N/c2nc3[nH]nc(C)n3c(=O)c2S(=O)(=O)NN2C(=O)C(CN3CCOCC3)SC2c2ccc(OC)cc2)cc1 (configuration not stated)
GI50 (A549): 29.6 µM
TGI (A549): > 100 µM
GI50 (EKVX): 93.9 µM
TGI (EKVX): > 100 µM
GI50 (HOP-92): 36.3 µM
LC50 (HOP-92): > 100 µM
TGI (HOP-92): > 100 µM
GI50 (NCI-H226): 53.6 µM
LC50 (concentration killing 50% of cells) (NCI-H226): > 100 µM
TGI (NCI-H226): > 100 µM
GI50 (NCI-H322M): 39.8 µM
TGI (NCI-H322M): > 100 µM
GI50 (HCT-116): 29.7 µM
LC50 (concentration killing 50% of cells) (HCT-116): > 100 µM
TGI (HCT-116): 97.3 µM
GI50 (KM12): 36.1 µM
GI50 (SF-268 [1]): > 100 µM
TGI (SF-268 [1]): > 100 µM
CC50 (SF-268 [1]): > 100 µM
GI50 (SNB-19): > 100 µM
TGI (SNB-19): > 100 µM
GI50 (U-251): 40.4 µM
LC50 (U-251): > 100 µM
TGI (U-251): > 100 µM
GI50 (LOX IMVI): 21.6 µM
TGI (LOX IMVI): 62.4 µM
GI50 (SK-MEL-2): 99.3 µM
LC50 (concentration killing 50% of cells) (SK-MEL-2): > 100 µM
TGI (SK-MEL-2): > 100 µM
GI50 (SK-MEL-28): > 100 µM
TGI (SK-MEL-28): > 100 µM
GI50 (SK-MEL-5): 19 µM
TGI (SK-MEL-5): > 100 µM
CC50 (SK-MEL-5): > 100 µM
GI50 (UACC-62): 25.4 µM
TGI (UACC-62): > 100 µM
CC50 (UACC-62): > 100 µM
GI50 (IGROV-1): 26 µM
LC50 (IGROV-1): > 100 µM
TGI (IGROV-1): 97.4 µM
GI50 (OVCAR-4): 94.4 µM
LC50 (OVCAR-4): > 100 µM
TGI (OVCAR-4): > 100 µM
GI50 (SK-OV-3): > 100 µM
TGI (SK-OV-3): > 100 µM
GI50 (786-0): 67.1 µM
TGI (786-0): > 100 µM
CC50 (786-0): > 100 µM
GI50 (ACHN): 23.1 µM
TGI (ACHN): 92.6 µM
CC50 (ACHN): > 100 µM
GI50 (CAKI-1): 43.3 µM
LC50 (50% lethal concentration) (CAKI-1): > 100 µM
TGI (CAKI-1): > 100 µM
GI50 (RXF 393): 15 µM
TGI (RXF 393): > 100 µM
CC50 (RXF 393): > 100 µM
GI50 (SN12C): 55.1 µM
LC50 (SN12C): > 100 µM
TGI (SN12C): > 100 µM
growth at 100 µM (NCI-H460): 16%
growth at 100 µM (SF-268 [2]): 75%
GI50 (UO-31): 39.6 µM
LC50 (UO-31): > 100 µM
TGI (UO-31): > 100 µM
GI50 (PC-3): 24.6 µM
LC50 (concentration killing 50% of cells) (PC-3): > 100 µM
TGI (PC-3): > 100 µM
GI50 (DU-145): 28.8 µM
LC50 (concentration giving 50% net cell kill) (DU-145): > 100 µM
TGI (DU-145): > 100 µM
GI50 (MDA-MB-231): 25.3 µM
LC50 (50% lethal concentration) (MDA-MB-231): > 100 µM
TGI (MDA-MB-231): > 100 µM
GI50 (MDA-MB-435): 35 µM
TGI (MDA-MB-435): > 100 µM

COc1ccc(/C=N/c2nc3[nH]nc(C)n3c(=O)c2S(=O)(=O)NN2C(=O)C(CN3CCN(C)CC3)SC2c2ccc(OC)cc2)cc1 (configuration not stated)
GI50 (A549): 13.4 µM
TGI (A549): 50.8 µM
GI50 (EKVX): 25.9 µM
TGI (EKVX): 60.3 µM
GI50 (HOP-92): 17.8 µM
LC50 (HOP-92): 74.2 µM
TGI (HOP-92): 36.4 µM
GI50 (NCI-H226): 12.4 µM
LC50 (concentration killing 50% of cells) (NCI-H226): 75.7 µM
TGI (NCI-H226): 30.6 µM
GI50 (NCI-H322M): 21.1 µM
TGI (NCI-H322M): 51.1 µM
GI50 (HCT-116): 5.89 µM
LC50 (concentration killing 50% of cells) (HCT-116): 71.5 µM
TGI (HCT-116): 47.2 µM
GI50 (KM12): 24.8 µM
GI50 (SF-268 [1]): 17.7 µM
TGI (SF-268 [1]): 42 µM
CC50 (SF-268 [1]): 99.6 µM
GI50 (SNB-19): 25.7 µM
TGI (SNB-19): 72.5 µM
GI50 (U-251): 17.6 µM
LC50 (U-251): > 100 µM
TGI (U-251): 45.2 µM
GI50 (LOX IMVI): 7.4 µM
TGI (LOX IMVI): > 100 µM
GI50 (SK-MEL-2): 21.3 µM
LC50 (concentration killing 50% of cells) (SK-MEL-2): 99.4 µM
TGI (SK-MEL-2): 46.1 µM
GI50 (SK-MEL-28): 30.3 µM
TGI (SK-MEL-28): 78.2 µM
GI50 (SK-MEL-5): 19.3 µM
TGI (SK-MEL-5): 39 µM
CC50 (SK-MEL-5): 78.5 µM
GI50 (UACC-62): 18.9 µM
TGI (UACC-62): 38.4 µM
CC50 (UACC-62): 77.8 µM
GI50 (IGROV-1): 21 µM
LC50 (IGROV-1): 93.9 µM
TGI (IGROV-1): 44.4 µM
GI50 (OVCAR-4): 23.3 µM
LC50 (OVCAR-4): 96.5 µM
TGI (OVCAR-4): 47.4 µM
GI50 (SK-OV-3): 27.1 µM
TGI (SK-OV-3): 73.3 µM
GI50 (786-0): 16.2 µM
TGI (786-0): 31.2 µM
CC50 (786-0): 59.9 µM
GI50 (ACHN): 17.4 µM
TGI (ACHN): 34.5 µM
CC50 (ACHN): 68.4 µM
GI50 (CAKI-1): 20.9 µM
LC50 (50% lethal concentration) (CAKI-1): 77.8 µM
TGI (CAKI-1): 40.3 µM
GI50 (RXF 393): 10.2 µM
TGI (RXF 393): 31.1 µM
CC50 (RXF 393): 95.1 µM
GI50 (SN12C): 18.6 µM
LC50 (SN12C): 68.9 µM
TGI (SN12C): 35.8 µM
growth at 100 µM (NCI-H460): 0%
growth at 100 µM (SF-268 [2]): 18%
GI50 (UO-31): 20.6 µM
LC50 (UO-31): 70.5 µM
TGI (UO-31): 38.1 µM
GI50 (PC-3): 14.7 µM
LC50 (concentration killing 50% of cells) (PC-3): 70.2 µM
TGI (PC-3): 32.2 µM
GI50 (DU-145): 11.8 µM
LC50 (concentration giving 50% net cell kill) (DU-145): 86.6 µM
TGI (DU-145): 32 µM
GI50 (MDA-MB-231): 12.2 µM
LC50 (50% lethal concentration) (MDA-MB-231): 88.6 µM
TGI (MDA-MB-231): 32.9 µM
GI50 (MDA-MB-435): 24.1 µM
TGI (MDA-MB-435): 64.6 µM
